# Assay results: ChEMBL document CHEMBL3817768, “Identification of a Chemical Probe for Family VIII Bromodomains through Optimization of a Fragment Hit” (J Med Chem, 2016)
# Activity calls are given as the source filed them. The rule behind the calls is not given here.
# How the values were obtained:
# [1] = biological target: T1, Protein polybromo-1 (Homo sapiens, UniProt Q86U86); experiment: Binding affinity to human PB1 isoform 5 expressed in BL21 (DE3)-R3-BirA cells assessed as change in melting temperature at 10 uM by sypro-orange dye-based differential scanning fluorimetric analysis; format: cell-based
# In short: (§1)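 Thermal shift (DSF) screen of bromodomain proteins with compound at 10 μM; binding read as change in melting temperature (Tm shift).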
# [2] = biological target: T2, SWI/SNF-related matrix-associated actin-dependent regulator of chromatin subfamily A member 2 (Homo sapiens, UniProt P51531); experiment: Binding affinity to human SMARC2B expressed in BL21 (DE3)-R3-BirA cells assessed as change in melting temperature at 10 uM by sypro-orange dye-based differential scanning fluorimetric analysis; format: cell-based; in short: as §1
# [3] = biological target: T3, SWI/SNF-related matrix-associated actin-dependent regulator of chromatin subfamily A member 4 (Homo sapiens, UniProt P51532); experiment: Binding affinity to human SMARCA4 expressed in BL21 (DE3)-R3-BirA cells assessed as change in melting temperature at 10 uM by sypro-orange dye-based differential scanning fluorimetric analysis; format: cell-based; in short: as §1
# [4] = biological target: T1, Protein polybromo-1; experiment: Binding affinity to human PB1 isoform 4 expressed in BL21 (DE3)-R3-BirA cells assessed as change in melting temperature at 10 uM by sypro-orange dye-based differential scanning fluorimetric analysis; format: cell-based; in short: as §1
# [5] = biological target: T2, SWI/SNF-related matrix-associated actin-dependent regulator of chromatin subfamily A member 2; experiment: Binding affinity to human SMARC2A expressed in BL21 (DE3)-R3-BirA cells assessed as change in melting temperature at 10 uM by sypro-orange dye-based differential scanning fluorimetric analysis; format: cell-based; in short: as §1
# [6] = biological target: T1, Protein polybromo-1; experiment: Binding affinity to human PB1 isoform 2 expressed in BL21 (DE3)-R3-BirA cells assessed as change in melting temperature at 10 uM by sypro-orange dye-based differential scanning fluorimetric analysis; format: cell-based; in short: as §1
# [7] = biological target: T1, Protein polybromo-1; experiment: Binding affinity to human PB1 isoform 3 expressed in BL21 (DE3)-R3-BirA cells assessed as change in melting temperature at 10 uM by sypro-orange dye-based differential scanning fluorimetric analysis; format: cell-based; in short: as §1
# [8] = biological target: T1, Protein polybromo-1; experiment: Inhibition of chromatin binding to full length GFP-tagged PB1 expressed in human U2OS cells assessed as acceleration of FRAP half-recovery time at 1 uM incubated for 1 hr in presence of SAHA by FRAP assay; format: cell-based
# In short: (§2)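 U2OS cells transfected with full-length GFP-PB1 and treated with SAHA to induce hyperacetylation. Mutant controls were PB1 N263A (second bromodomain) and N707F (fifth bromodomain). Read-out is FRAP half-recovery time (t½) from individual recovery curves, at least 20 cells per group, reported as mean ± SEM. Compared against WT with 2.5 μM SAHA.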
# [9] = biological target: T1, Protein polybromo-1; experiment: Binding affinity to human PB1 isoform 2 expressed in BL21 (DE3)-R3-BirA cells by isothermal titration Calorimetry
# In short: (§3)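 Absolute binding affinity measured by isothermal titration calorimetry on the bromodomain protein.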
# [10] = Half life in PBS at pH 7.4 at 20 degC; format: ADME; conditions: buffer
# [11] = biological target: T3, SWI/SNF-related matrix-associated actin-dependent regulator of chromatin subfamily A member 4; experiment: Binding affinity to human SMARCA4 expressed in BL21 (DE3)-R3-BirA cells by isothermal titration calorimetry
# [12] = biological target: T1, Protein polybromo-1; experiment: Binding affinity to human PB1 isoform 5 expressed in BL21 (DE3)-R3-BirA cells by isothermal titration calorimetry; in short: as §3
# [13] = system: RCC4; experiment: Antiproliferative activity against human RCC4 cells at 0.1 to 10 uM incubated for 24 to 72 hrs by MTT assay; format: functional, cell-based
# In short: (§4)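 Clear cell renal carcinoma lines (786-O with wild-type PB1 expression; Rcc4 with PB1 downregulation) treated with compound; proliferation read-out.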
# [14] = Drug recovery in cell media after 1 week at 37 degC by HPLC analysis; format: physicochemical; conditions: read-out: Drug recovery
# [15] = Cytotoxicity against mouse C3H10T1/2 cells assessed as cell death at 100 uM after 72 hrs by MTT assay; format: cell-based; conditions: c3h 10t1/2, 72 h
# [16] = system: C3H 10T1/2; experiment: Inhibition of differentiation of mouse C3H10T1/2 cells to adipocytes assessed as lipid accumulation at 1 uM by oil red O staining-based assay; format: functional, cell-based
# In short: (§5)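 C3H10T1/2 mesenchymal cells induced toward adipocytes with an adipogenic cocktail in presence of compound. Lipid droplet accumulation visualized by Oil Red O staining.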
# [17] = system: C3H 10T1/2; experiment: Inhibition of differentiation of mouse C3H10T1/2 cells to adipocytes assessed as lipid accumulation at 20 uM by oil red O staining-based assay; format: functional, cell-based; in short: as §5
# [18] = system: 786-0; experiment: Antiproliferative activity against human 786-0 cells at 0.1 to 10 uM incubated for 24 to 72 hrs by MTT assay; format: functional, cell-based; in short: as §4
# [19] = system: C2C12; experiment: Inhibition of differentiation in mouse C2C12 cells assessed as suppression of MyHC expression at 1 uM by HRP-peroxidase-based immunocytochemistry; format: functional, cell-based
# In short: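 C2C12 myoblasts grown with compound through differentiation, normally complete within 48 hours. Fusion into myotubes was scored, along with expression of the early marker myogenin and of myosin heavy chain (MyHC) in myotubes.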
# [20] = system: C2C12; experiment: Cytotoxicity against mouse C2C12 cells assessed as cell death at 100 uM after 72 hrs by MTT assay; format: cell-based; conditions: c2c12, 72 h
# [21] = Cytotoxicity against mouse C3H10T1/2 cells assessed as cell viability up to 50 uM after 72 hrs by MTT assay; format: cell-based; conditions: c3h 10t1/2, 72 h
# [22] = system: C2C12; experiment: Cytotoxicity against mouse C2C12 cells assessed as cell viability up to 50 uM after 72 hrs by MTT assay; format: cell-based; conditions: c2c12, 72 h
# [23] = system: C2C12; experiment: Inhibition of differentiation in mouse C2C12 cells assessed as shortening of myotubes with lower nuclei at 500 nM to 50 uM by HRP-peroxidase-based immunocytochemistry relative to control; format: functional, cell-based
# In short: (§6)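 C2C12 myoblasts grown with compound through differentiation, normally seen within 48 hours. Scored by cell fusion into myotubes (myotube length, nuclei per myotube) and MyHC expression relative to controls; myogenin monitored as an early marker.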
# [24] = system: C3H 10T1/2; experiment: Inhibition of differentiation of mouse C3H10T1/2 cells to adipocytes assessed as lipid accumulation at 5 uM by oil red O staining-based assay; format: functional, cell-based
# In short: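 C3H10T1/2 mesenchymal cells induced to differentiate to adipocytes with an adipogenic cocktail in the presence of compound; lipid droplet accumulation visualised by Oil Red O staining.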
# [25] = system: C2C12; experiment: Inhibition of differentiation in mouse C2C12 cells assessed as suppression of MyHC expression at 5 uM by HRP-peroxidase-based immunocytochemistry; format: functional, cell-based; in short: as §6
# [26] = biological target: T2, SWI/SNF-related matrix-associated actin-dependent regulator of chromatin subfamily A member 2; experiment: Binding affinity to human SMARCA2 expressed in BL21 (DE3)-R3-BirA cells by isothermal titration calorimetry
# [27] = biological target: T2, SWI/SNF-related matrix-associated actin-dependent regulator of chromatin subfamily A member 2; experiment: Inhibition of chromatin binding to full length GFP-tagged wild type SMARCA2 expressed in human U2OS cells assessed as acceleration of FRAP half-recovery time incubated for 1 hr in presence of SAHA by FRAP assay; format: cell-based
# In short: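 U2OS cells transfected with GFP-SMARCA2 (WT) and treated with SAHA to induce hyperacetylation, with compound given at several doses. The mutant control was GFP-SMARCA2 N1464F (acetyl-lysine-recognising asparagine).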
# [28] = biological target: T1, Protein polybromo-1; experiment: Inhibition of chromatin binding to full length GFP-tagged PB1 expressed in human U2OS cells assessed as acceleration of FRAP half-recovery time at 100 nM incubated for 1 hr in presence of SAHA by FRAP assay; format: cell-based; in short: as §2
# T2 sequence (P51531 whole entry): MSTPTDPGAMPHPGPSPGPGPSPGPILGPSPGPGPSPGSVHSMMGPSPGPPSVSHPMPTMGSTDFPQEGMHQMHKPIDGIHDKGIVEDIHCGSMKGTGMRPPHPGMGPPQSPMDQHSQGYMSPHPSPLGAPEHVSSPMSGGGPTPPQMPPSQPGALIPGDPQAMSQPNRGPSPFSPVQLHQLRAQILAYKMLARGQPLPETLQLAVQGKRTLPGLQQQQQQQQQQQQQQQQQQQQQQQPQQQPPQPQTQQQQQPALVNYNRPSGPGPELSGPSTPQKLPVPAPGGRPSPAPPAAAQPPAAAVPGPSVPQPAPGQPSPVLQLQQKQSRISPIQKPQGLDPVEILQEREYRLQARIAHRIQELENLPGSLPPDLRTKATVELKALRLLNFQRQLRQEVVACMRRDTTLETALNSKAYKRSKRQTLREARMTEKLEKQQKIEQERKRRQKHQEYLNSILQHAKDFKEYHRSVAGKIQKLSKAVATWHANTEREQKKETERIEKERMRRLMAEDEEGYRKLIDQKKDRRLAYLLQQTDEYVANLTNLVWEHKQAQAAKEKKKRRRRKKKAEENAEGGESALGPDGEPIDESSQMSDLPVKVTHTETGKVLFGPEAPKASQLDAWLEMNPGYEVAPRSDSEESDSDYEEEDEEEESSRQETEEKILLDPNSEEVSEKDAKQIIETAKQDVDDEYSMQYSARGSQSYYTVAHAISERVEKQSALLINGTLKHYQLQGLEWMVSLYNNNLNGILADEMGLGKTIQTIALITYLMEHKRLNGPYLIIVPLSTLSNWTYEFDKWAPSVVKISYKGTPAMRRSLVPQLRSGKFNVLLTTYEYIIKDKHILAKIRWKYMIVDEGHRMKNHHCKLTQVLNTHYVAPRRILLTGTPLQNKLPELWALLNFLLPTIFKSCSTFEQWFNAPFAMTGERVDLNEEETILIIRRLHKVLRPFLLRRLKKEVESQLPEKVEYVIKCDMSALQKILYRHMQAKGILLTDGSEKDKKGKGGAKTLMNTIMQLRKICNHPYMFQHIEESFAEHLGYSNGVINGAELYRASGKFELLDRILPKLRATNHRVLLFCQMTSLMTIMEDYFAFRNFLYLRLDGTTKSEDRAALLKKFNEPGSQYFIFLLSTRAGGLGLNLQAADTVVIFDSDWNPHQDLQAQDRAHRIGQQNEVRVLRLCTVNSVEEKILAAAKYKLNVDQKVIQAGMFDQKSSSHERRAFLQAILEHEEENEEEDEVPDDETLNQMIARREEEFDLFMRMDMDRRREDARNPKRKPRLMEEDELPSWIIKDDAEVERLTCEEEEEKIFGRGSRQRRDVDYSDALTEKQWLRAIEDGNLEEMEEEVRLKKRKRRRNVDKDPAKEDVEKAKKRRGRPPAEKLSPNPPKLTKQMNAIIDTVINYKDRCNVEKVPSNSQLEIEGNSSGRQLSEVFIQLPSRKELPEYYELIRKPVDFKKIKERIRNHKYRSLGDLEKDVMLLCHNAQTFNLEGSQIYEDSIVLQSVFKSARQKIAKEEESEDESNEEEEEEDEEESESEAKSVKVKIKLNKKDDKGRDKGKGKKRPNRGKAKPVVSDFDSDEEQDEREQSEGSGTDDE
# T3 sequence (P51532 whole entry, canonical isoform): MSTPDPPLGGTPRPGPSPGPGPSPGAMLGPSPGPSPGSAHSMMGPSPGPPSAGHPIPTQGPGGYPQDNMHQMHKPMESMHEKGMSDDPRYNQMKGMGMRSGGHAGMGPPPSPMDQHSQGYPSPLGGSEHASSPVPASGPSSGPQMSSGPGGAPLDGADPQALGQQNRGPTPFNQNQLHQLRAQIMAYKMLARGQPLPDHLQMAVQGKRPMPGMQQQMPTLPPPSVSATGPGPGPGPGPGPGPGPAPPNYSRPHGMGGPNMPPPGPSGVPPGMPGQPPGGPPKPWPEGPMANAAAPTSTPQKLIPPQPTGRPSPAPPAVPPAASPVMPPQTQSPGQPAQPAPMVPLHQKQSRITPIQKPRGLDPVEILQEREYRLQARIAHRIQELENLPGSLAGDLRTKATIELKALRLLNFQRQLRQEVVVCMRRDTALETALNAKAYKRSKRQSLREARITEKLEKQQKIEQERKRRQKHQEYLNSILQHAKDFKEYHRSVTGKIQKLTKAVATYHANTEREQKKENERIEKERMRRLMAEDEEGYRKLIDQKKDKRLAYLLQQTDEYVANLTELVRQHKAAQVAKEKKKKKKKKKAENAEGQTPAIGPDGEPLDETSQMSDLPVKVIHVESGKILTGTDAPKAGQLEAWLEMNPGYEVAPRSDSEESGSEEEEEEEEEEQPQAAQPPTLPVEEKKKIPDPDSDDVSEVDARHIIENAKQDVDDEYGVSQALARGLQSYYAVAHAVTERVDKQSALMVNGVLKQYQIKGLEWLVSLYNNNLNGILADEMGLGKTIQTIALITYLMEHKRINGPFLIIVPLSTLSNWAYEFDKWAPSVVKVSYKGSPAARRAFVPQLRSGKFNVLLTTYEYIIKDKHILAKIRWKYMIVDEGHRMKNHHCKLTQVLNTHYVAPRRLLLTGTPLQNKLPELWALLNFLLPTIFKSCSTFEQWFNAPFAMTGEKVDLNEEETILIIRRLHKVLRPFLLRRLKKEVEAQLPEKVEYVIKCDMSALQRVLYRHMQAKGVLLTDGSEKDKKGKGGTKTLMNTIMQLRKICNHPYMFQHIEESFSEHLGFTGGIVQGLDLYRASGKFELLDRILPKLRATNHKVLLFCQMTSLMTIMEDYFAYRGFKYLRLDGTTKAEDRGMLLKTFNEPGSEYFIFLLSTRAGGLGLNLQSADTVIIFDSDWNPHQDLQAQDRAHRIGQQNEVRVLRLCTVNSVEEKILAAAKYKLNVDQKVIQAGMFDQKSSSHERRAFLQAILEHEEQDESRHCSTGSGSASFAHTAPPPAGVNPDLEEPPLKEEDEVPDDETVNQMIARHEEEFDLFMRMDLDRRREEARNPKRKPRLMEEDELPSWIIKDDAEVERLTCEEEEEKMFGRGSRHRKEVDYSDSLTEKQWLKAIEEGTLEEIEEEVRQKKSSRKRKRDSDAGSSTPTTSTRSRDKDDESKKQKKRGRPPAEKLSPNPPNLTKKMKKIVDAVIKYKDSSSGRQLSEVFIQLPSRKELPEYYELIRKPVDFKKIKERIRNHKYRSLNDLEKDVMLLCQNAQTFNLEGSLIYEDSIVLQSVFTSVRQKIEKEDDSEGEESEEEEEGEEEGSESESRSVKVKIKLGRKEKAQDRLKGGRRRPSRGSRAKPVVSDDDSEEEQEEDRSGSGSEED
# T1 sequence (Q86U86 whole entry, canonical isoform): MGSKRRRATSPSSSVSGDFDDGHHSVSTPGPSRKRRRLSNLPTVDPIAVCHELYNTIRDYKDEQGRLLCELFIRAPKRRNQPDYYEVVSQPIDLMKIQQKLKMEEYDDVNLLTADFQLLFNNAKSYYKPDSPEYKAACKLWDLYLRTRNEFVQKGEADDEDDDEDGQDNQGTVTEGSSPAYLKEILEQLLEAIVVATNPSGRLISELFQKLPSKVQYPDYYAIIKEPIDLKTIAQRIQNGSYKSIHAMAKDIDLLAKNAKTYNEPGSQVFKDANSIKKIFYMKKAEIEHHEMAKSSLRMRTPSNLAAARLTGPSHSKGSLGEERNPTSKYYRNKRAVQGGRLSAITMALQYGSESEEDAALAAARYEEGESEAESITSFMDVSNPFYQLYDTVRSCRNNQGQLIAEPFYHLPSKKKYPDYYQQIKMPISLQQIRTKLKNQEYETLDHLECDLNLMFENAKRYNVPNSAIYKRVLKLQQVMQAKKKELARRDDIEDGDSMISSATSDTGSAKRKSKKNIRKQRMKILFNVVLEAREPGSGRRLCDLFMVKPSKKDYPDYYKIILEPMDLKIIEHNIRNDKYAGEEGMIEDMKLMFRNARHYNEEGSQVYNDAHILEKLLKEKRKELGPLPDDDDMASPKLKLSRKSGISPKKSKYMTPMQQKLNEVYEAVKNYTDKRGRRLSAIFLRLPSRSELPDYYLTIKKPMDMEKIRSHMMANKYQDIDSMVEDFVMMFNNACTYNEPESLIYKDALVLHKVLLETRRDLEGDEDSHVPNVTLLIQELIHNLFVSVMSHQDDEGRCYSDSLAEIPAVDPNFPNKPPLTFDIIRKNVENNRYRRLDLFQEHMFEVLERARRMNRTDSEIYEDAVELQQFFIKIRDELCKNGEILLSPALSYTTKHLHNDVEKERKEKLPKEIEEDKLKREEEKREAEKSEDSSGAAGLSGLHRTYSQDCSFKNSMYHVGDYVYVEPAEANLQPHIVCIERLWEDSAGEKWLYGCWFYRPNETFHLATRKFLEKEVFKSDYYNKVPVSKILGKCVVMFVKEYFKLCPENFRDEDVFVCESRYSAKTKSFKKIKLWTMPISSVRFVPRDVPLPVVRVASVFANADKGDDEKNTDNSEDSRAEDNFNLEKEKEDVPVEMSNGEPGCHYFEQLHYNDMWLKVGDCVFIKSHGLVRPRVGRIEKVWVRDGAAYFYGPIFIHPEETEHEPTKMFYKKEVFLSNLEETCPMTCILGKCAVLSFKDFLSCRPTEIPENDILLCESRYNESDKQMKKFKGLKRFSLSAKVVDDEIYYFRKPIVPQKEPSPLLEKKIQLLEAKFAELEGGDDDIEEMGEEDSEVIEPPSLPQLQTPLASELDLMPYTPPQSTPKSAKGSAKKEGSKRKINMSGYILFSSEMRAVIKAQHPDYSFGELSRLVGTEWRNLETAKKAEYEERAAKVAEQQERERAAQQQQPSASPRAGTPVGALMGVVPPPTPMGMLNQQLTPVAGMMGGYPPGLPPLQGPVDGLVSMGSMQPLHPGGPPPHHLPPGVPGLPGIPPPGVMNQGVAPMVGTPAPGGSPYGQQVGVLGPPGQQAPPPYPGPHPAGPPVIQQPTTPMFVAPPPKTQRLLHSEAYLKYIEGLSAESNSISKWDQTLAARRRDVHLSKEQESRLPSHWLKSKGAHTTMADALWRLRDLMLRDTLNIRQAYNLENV
Structure (SMILES),ΔTm [1] [°C],ΔTm [2] [°C],ΔTm [3] [°C],ΔTm [4] [°C],ΔTm [5] [°C],ΔTm [6] [°C],ΔTm [7] [°C],also measured
O=C(/C=C/N1CCN(c2cccc(OCc3ccncc3)n2)CC1)c1ccccc1O,7,3.7,7.5,1.3,7.4,0.9,0.7,–
C#CCNc1ccnc(N2C[C@H]3C[C@@H]2CN3/C=C/C(=O)c2cccc(OC)c2O)n1,-0.4,-0.4,0.7,–,0.7,–,–,inhibition [8]: inactive
O=C(/C=C/N1CC2CCC(CC2)C1)c1ccccc1O,6.6,2,3.8,2,5.1,5.2,3.3,–
O=C(/C=C/N1CCc2c(ncnc2NC2CC2)C1)c1ccccc1O,9.1,–,7.7,2.4,–,6.7,3.5,Kd [9]: 0.152 µM; t1/2 [10]: 20 h; Kd [11]: 0.049 µM; Kd [12]: 0.028 µM
O=C(/C=C/N1C[C@H]2C[C@@H]1CN2c1ccccn1)c1ccccc1O,–,5,–,–,8.2,–,–,Activity [13]: inactive; remaining at 168 h [14]: > 90%; Activity [15]: 50%; inhibition [16]: Active; inhibition [17]: Active; Activity [18]: inactive; inhibition [19]: Active; t1/2 [10]: > 250 h; Activity [20]: 50%; Activity [21]: Non-toxic; Activity [22]: Non-toxic; inhibition [23]: Active
CC(C)(C)c1nc2c(n1CC1CC1)CCN(/C=C/C(=O)c1ccccc1O)C2,8,3.8,5.8,1.2,5.9,3.8,1.5,–
CN(C)c1ncnc2c1CCN(/C=C/C(=O)c1ccccc1O)C2,5.1,2.2,3.4,1.2,4.1,3.5,1.3,–
O=C(/C=C/N1CCc2c(ncn2Cc2ccccc2)C1)c1ccccc1O,8,3,5.3,1.6,5.8,4.6,1.9,–
O=C(/C=C/N1CCCC1)c1ccccc1O,5.7,3,4.7,0.7,5.5,2.3,1.1,–
COc1cccc(C(=O)/C=C/N2CCCC2)c1O,0.4,-0.4,0.7,0.3,0.7,0.1,0,–
O=C(/C=C/N1[C@H]2CC[C@@H]1c1ncnc(NC3CC3)c1C2)c1ccccc1O,9.3,–,7.4,2.1,8.5,5.9,6.4,Activity [13]: inactive; inhibition [24]: Active; inhibition [8]: Active; Activity [15]: 50%; inhibition [25]: Active; Kd [26]: 0.0373 µM; Activity [18]: inactive; Activity [20]: 50%; Activity [21]: Non-toxic; inhibition [27]: Dose-dependent effect; inhibition [28]: inactive; Activity [22]: Non-toxic; inhibition [23]: Active
CN(C)/C=C/C(=O)c1ccccc1O,4.9,2,3.3,0.7,4.8,2,0.5,–
O=C(/C=C/N1CCN(c2ncccn2)CC1)c1ccccc1O,4.6,1.1,2.9,0.6,2.9,0.7,0.3,–
CC(C)(C)OC(=O)N1CCN(/C=C/C(=O)c2ccccc2O)C2(CC2)C1,7.6,4.1,6.1,0.6,7.5,2.2,0.9,–
O=C(/C=C/N1CCC(c2cc[nH]n2)CC1)c1ccccc1O,6.9,3.9,6.3,1,8.2,3.2,1.8,–
O=C(/C=C/N1CCc2cn[nH]c2C1)c1ccccc1O,7.8,4.8,7,1.2,7.8,4.1,1.7,–
O=C(/C=C/N1CCc2c(ccnc2N[C@H]2CC[C@H](O)CC2)C1)c1ccccc1O,8.3,2.4,6.1,0.4,5.4,2.5,1.1,–
